Changes are numbered by the printed parent chain.
How the values were obtained:
[1] = molecular target: T1, GK-WT (Homo sapiens, UniProt P35557); assay: D-glucose binding by tryptophan fluorescence titration; settings: for ΔG of glucose binding / ΔH of glucose binding / ΔS of glucose binding: pure wild type GK, 25 °C, pH 7.3, Vant Hoff plot
T1 sequence (P35557 1-465): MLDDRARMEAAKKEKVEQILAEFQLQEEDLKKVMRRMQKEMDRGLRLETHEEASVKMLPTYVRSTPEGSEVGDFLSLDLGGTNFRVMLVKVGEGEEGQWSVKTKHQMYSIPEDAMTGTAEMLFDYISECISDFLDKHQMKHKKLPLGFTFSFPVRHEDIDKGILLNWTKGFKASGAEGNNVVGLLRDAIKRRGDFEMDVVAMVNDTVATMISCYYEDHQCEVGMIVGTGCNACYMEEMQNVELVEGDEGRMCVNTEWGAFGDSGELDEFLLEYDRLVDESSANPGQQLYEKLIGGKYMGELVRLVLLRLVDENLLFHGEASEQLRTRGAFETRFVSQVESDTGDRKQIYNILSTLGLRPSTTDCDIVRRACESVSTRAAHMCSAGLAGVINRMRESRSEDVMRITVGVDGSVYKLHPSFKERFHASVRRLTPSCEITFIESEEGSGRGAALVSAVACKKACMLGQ

[2] = molecular target: T2, GK- W257 (W99R/W167F) (Homo sapiens, UniProt P35557, W167F/W99R); assay: as above; settings: W-257, no GKA
T2 sequence (P35557 1-465 W99R/W167F): T1 sequence (P35557 1-465) with W99R, W167F

[3] = molecular target: T1, GK-WT; assay: NADP+-coupled spectrophotometric kinetic assay; assay type: biochemical; settings: GK-WT, no GKA
[4] = molecular target: T3, GK-W167 (W99R/W257F) (Homo sapiens, UniProt P35557, W257F/W99R); assay: NADP+-coupled spectrophotometric kinetic assay; assay type: biochemical; settings: W-167, no GKA
T3 sequence (P35557 1-465 W99R/W257F): T1 sequence (P35557 1-465) with W99R, W257F
In short: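 Recombinant human β-cell glucokinase single-Trp variant, expressed in E. coli as a GST fusion and sequence-verified. Catalytic parameters came from an NADP+-coupled spectrophotometric assay run with or without 30% glycerol. Hill coefficient and glucose S0.5 were obtained by fitting v/Vmax = [glucose]^H/(K′+[glucose]^H), with […].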

[5] = molecular target: T2, GK- W257 (W99R/W167F); assay: NADP+-coupled spectrophotometric kinetic assay; assay type: biochemical; settings: W-257, no GKA
[6] = molecular target: T2, GK- W257 (W99R/W167F); assay: DSC thermal denaturation; settings: W-257 in buffer, 300 mM D-glucose
In short: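 Samples were degassed and scanned by DSC at 0.25 degree/min against a reference holding everything except protein. Tm and calorimetric ΔH were taken by integrating the Cp-vs-temperature thermogram; Cpm is the apparent heat capacity at the maximum.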

Kd ([1]; D-glucose binding KD, GK-WT, no GKA, 20% glycerol): 1.8 mM
Kd ([1]; D-glucose binding KD, GK-WT, no GKA, no glycerol): 7.4 mM
Kd ([1]; glucose KD, 11 °C, absence of glycerol): 13.7 mM
Kd ([1]; glucose KD, 45 °C, presence of glycerol): 1.15 mM
ΔG of glucose binding ([1]; 20% glycerol): -3.82 kcal/mol
ΔH of glucose binding ([1]; 20% glycerol): 4.78 ± 0.72 kcal/mol
ΔS of glucose binding ([1]; 20% glycerol): 120+/−9 J/mol*K
ΔG of glucose binding ([1]; no glycerol): -3.13 kcal/mol
ΔH of glucose binding ([1]; no glycerol): 8.13 ± 0.48 kcal/mol
ΔS of glucose binding ([1]; no glycerol): 157+/−4 J/mol*K
Kd ([2]; 20% glycerol): 2.09 mM
Kd ([2]; no glycerol): 11.3 mM
Glucose S0.5 ([3]; 30% glycerol): 3.15 mM
nH (Hill coefficient towards glucose) ([3]; 30% glycerol): 1.78
Glucose S0.5 ([3]; no glycerol): 6.26 mM
nH (Hill coefficient towards glucose) ([3]; no glycerol): 1.69
Glucose S0.5 ([4]; 30% glycerol): 0.82 mM
kcat ([4]; 30% glycerol): 26.2 s⁻¹
nH (Hill coefficient towards glucose) ([4]; 30% glycerol): 1.32
Glucose S0.5 ([4]; no glycerol): 2.28 mM
kcat ([4]; no glycerol): 69.9 s⁻¹
nH (Hill coefficient towards glucose) ([4]; no glycerol): 1.53
Glucose S0.5 ([5]; 30% glycerol): 4.70 mM
kcat ([5]; 30% glycerol): 6.37 s⁻¹
nH (Hill coefficient towards glucose) ([5]; 30% glycerol): 1.43
Glucose S0.5 ([5]; no glycerol): 9.82 mM
kcat ([5]; no glycerol): 12.4 s⁻¹
kcat/S0.5 ([5]; no glycerol): 1270 M⁻¹ s⁻¹
nH (Hill coefficient towards glucose) ([5]; no glycerol): 1.23
Cp^m [6]: 122.6 kJ/mol/°C
ΔH thermal denaturation [6]: 158 kcal/mol
Tm ([6]; DSC): 51.2 °C
Compound: OC[C@H]1OC(O)[C@H](O)[C@@H](O)[C@@H]1O (stereo partly drawn) [D-glucose]
